# Experimental data from different studies.
# Protocols differ between the studies behind these lines.
# Cell line: SK-BR-3
# Read-out: cell growth or viability
Structure (SMILES),test,setting,endpoint,result
NNc1nc(Nc2ccccc2)nc(Nc2ccc(Br)cc2)n1,SRB,72 h,IC50,> 30000 nM
CC(C)C[C@H](NC(=O)[C@H](Cc1ccccc1)NC(=O)c1cnccn1)B(O)O,ATP luminescence,,IC50,8.8 nM
CN1CCN(c2ccc(Nc3ncc4cc(C#N)c(=O)n(C5CCCC5)c4n3)cc2)CC1,resazurin,96 h,GI50,600 nM
Cc1cc(C)n(-c2nc(NN=Cc3c[nH]c4ccccc34)nc(Nc3ccc(Br)cc3)n2)n1,SRB,72 h,IC50,6000 nM
CC(=O)O[C@H]1C(=O)[C@@]2(C)[C@H]([C@H](OC(=O)c3ccccc3)[C@]3(O)C[C@H](OC(=O)[C@H](O)[C@@H](NC(=O)c4ccccc4)c4ccccc4)C(C)=C1C3(C)C)[C@]1(OC(C)=O)CO[C@@H]1C[C@@H]2O,MTT,72 h,IC50,5 nM
COc1cccc2c1C(=O)c1c(O)c3c(c(O)c1C2=O)C[C@@](O)(C(=O)CO)C[C@@H]3O[C@H]1C[C@H](N)[C@H](O)[C@H](C)O1,MTT,72 h,IC50,1650 nM
COc1cc(OC)c(/C=C/S(=O)(=O)Nc2ccc(OC)c(N)c2)c(OC)c1,trypan blue,96 h,IC50,4 nM
COc1cc(Nc2nccc(-c3cnn4nc(OC)ccc34)n2)cc(C(F)(F)F)c1,ATP luminescence,,IC50,340 nM
COC1=C2C[C@@H](C)C[C@H](OC)[C@H](O)[C@@H](C)/C=C(\C)[C@H](OC(N)=O)[C@@H](OC)/C=C\C=C(/C)C(=O)NC(=CC1=O)C2=O,SRB,72 h,IC50,50 nM
CC(=O)c1c(C)c2cnc(Nc3ccc(N4CCNCC4)cn3)nc2n(C2CCCC2)c1=O,resazurin,,GI50,5000 nM
